Laboratory results from paper PMC2862812 (Biochimica et biophysica acta, 2009).
Where no end group is shown, it is not given here.

Assay: Tryptophan fluorescence of peptides in phosphate buffer without lipid
Assay type: physicochemical
Details: no lipid; from fluorescence and CD
Outline: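 7 μM peptide in buffer without liposomes, pH 8 or 4 (adjusted with dilute NaOH/HCl), temperature-controlled. Trp emission 310–450 nm, excitation 295 nm, slits 2–4/2 nm; CD spectra recorded in parallel.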

Molecule | State of the peptide in aqueous solution (solubility / aggregation)
AAEQNPIYWARYAEWLFTTPLLLLDLALLVDADEGT [D14E] | remain soluble and monomeric in solution
AAEQNPIYWARYADWLFTTPLLLLALALLVDADEGT [D25A] | probably, more aggregated in solution
CC[C@H](C)[C@H](NC(=O)[C@@H]1CCCN1C(=O)[C@H](CC(N)=O)NC(=O)[C@H](CCC(N)=O)NC(=O)[C@H](CCC(=O)O)NC(=O)[C@H](C)NC(=O)[C@H](C)N)C(=O)N[C@@H](Cc1ccc(O)cc1)C(=O)N[C@@H](Cc1c[nH]c2ccccc12)C(=O)N[C@@H](C)C(=O)N[C@@H](CCCNC(=N)N)C(=O)N[C@@H](Cc1ccc(O)cc1)C(=O)N[C@@H](C)C(=O)N[C@@H](CC(=O)O)C(=O)N[C@@H](Cc1c[nH]c2ccccc12)C(=O)N[C@@H](CC(C)C)C(=O)N[C@@H](Cc1ccccc1)C(=O)N[C@H](C(=O)N[C@H](C(=O)N1CCC[C@H]1C(=O)N[C@@H](CC(C)C)C(=O)N[C@@H](CC(C)C)C(=O)N[C@@H](CC(C)C)C(=O)N[C@@H](CC(C)C)C(=O)N[C@@H](CC(=O)O)C(=O)N[C@@H](CC(C)C)C(=O)N[C@@H](C)C(=O)N[C@@H](CC(C)C)C(=O)N[C@@H](CC(C)C)C(=O)N[C@H](C(=O)N[C@@H](CC(=O)O)C(=O)N[C@@H](C)C(=O)N[C@@H](CC(=O)O)C(=O)N[C@@H](CCC(=O)O)C(=O)NCC(=O)N[C@H](C(=O)O)[C@@H](C)O)C(C)C)[C@@H](C)O)[C@@H](C)O [WT, reference compound] | unfolded and monomeric
AAEQNPIYWARYADWLFTDLPLLLLDLLALLVDADEGT [3D] | aggregated state of the peptide in solution even at low concentrations
AAEQNPIYWARYADWLFTTPLLLLELALLVDADEGT [D25E] | remain soluble and monomeric in solution
